Assay outcomes deposited in PubChem by Johns Hopkins Ion Channel Center.
KCNK3 block: human KCNK3 channel inhibitors, primary screen, CHO cells, FluxOR thallium flux, B-score; FluxOR fluorescence; active compounds read low; B-score at 10 µM; AID 602410, 2012; 0.84% of 340,000 active; Potassium channel subfamily K member 3 (Homo sapiens), O14649;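 active means B-score under library mean minus 4 SD, starting fluorescence ratio at most library mean plus 5 SD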;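 further: more negative B-score means stronger inhibition of thallium flux through KCNK3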
KCNQ1 inh: inhibitors of human KCNQ1 channel, primary screen, cell-based, thallium flux, high-throughput; CHO-K1 KCNQ1, FluxOR thallium flux fluorescence; active compounds read high; B-score at 10 µM; 1.3% of 310,000 active; AID 2642, 2010;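 active means compounds whose thallium flux B-score, printed positive for inhibition, exceeds three library SD while starting fluorescence stays within three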;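 further: channel opened by potassium depolarization with thallium stimulus after 20 min compound exposure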
KCNK9 block: KCNK9 potassium channel inhibitors, primary screen, HEK293 cells, thallium flux. B-score at 10 µM. 1.2% of 310,000 active. FluxOR thallium flux fluorescence; active compounds read low. Potassium channel subfamily K member 9 (Homo sapiens), Q9NPC2;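 active means ratio B-score over 3 SD below the library mean, with starting fluorescence within 5 SD of its mean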;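 further: negative B-score means less thallium flux so channel inhibition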
hERG protect: hERG rescue from dofetilide block, primary screen, cell-based, CHO-hERG, FluxOR thallium flux, dofetilide IC70; Voltage-gated inwardly rectifying potassium channel KCNH2 (Homo sapiens), Q12809; dofetilide IC70 present; activation (rescue from dofetilide block), less the hit threshold, % at 10 µM; 0.51% of 310,000 active;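 active means activation above the mean of controls blocked by dofetilide plus 5 SD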;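 further: thallium influx through hERG after potassium depolarization seen as dye fluorescence rise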
Target sequence (Q12809 whole entry, looked up): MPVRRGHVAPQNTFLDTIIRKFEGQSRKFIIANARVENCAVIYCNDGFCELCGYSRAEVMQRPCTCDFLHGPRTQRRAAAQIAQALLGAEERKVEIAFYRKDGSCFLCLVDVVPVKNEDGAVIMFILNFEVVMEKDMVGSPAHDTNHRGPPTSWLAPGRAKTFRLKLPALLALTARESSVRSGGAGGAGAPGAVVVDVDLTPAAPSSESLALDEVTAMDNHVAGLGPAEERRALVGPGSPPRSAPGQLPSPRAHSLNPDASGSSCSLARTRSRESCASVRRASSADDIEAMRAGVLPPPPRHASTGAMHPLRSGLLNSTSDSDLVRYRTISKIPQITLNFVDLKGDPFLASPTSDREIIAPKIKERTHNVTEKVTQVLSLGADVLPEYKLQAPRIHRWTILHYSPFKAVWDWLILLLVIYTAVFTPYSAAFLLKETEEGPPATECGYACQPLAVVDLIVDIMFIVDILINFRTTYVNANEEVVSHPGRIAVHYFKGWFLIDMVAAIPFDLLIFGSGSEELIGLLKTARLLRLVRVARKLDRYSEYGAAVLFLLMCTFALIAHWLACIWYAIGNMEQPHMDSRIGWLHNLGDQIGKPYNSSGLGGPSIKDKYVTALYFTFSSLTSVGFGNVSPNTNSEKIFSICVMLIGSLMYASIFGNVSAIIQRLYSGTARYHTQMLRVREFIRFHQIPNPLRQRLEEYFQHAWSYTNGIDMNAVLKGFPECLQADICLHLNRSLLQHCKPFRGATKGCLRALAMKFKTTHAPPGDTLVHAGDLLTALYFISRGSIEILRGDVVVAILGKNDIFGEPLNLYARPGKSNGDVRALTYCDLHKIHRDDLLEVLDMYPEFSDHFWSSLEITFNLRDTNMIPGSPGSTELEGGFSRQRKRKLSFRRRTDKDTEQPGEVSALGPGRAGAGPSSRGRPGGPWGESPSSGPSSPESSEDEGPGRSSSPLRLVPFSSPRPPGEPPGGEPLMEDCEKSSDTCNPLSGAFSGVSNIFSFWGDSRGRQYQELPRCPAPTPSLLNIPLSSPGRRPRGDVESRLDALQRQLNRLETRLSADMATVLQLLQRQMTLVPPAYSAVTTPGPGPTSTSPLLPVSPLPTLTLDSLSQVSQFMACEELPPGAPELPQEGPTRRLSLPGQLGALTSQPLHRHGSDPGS
KCNQ1 pot: potentiators or activators of KCNQ1 channel, primary screen, cell-based, thallium flux, high-throughput | Potassium voltage-gated channel subfamily KQT member 1 (Homo sapiens), P51787 | CHO-K1 KCNQ1, thallium flux FluxOR fluorescence; active compounds read high | B-score at 10 µM | 0.35% of 310,000 active | AID 2648, 2010;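 active means fluorescence ratio B-score, a plate-corrected score, at least three library SD, with initial intensity B-score within 5 SD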
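Schedule – 37 °C overnight plating, 90-min dark dye load, 20-min compound pretreatment · System – stable KCNQ1 CHO-K1 line · Probe or stimulus – thallium- and potassium-containing depolarizing buffer · Measured by – kinetic FluxOR fluorescence, 10 s baseline plus 110 s post-stimulus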
Kir21 inh: inhibitors of mouse Kir2.1 inward-rectifier potassium channel | 0.85% of 310,000 active | HEK293-Kir2.1, FluxOR thallium flux fluorescence; active compounds read low | Inward rectifier potassium channel 2 (Mus musculus), P35561 | B-score at 10 µM;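 active means fluorescence ratio B-score at or below minus 3 SD of library scores, with starting-brightness B-score within 2 SD, cut at about -4.2 in these data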;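 further: channel flux triggered by added potassium and thallium sulfate stimulus; B-score of peak minus minimum fluorescence over baseline after thallium stimulus; more negative B-score means stronger Kir2.1 block with less thallium influx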
* = called active by the depositor; i = inactive; nt = no result shown. The list is not random: actives were taken first. Their share in the collection is about 3.8%.

SMILES	KCNK3 block	KCNQ1 inh	KCNK9 block	hERG protect	KCNQ1 pot	Kir21 inh
CSc1nnnn1-c1c(C)cccc1C	i	i	i	-4	i	-0.32
CN(C)C(=O)C(CCN1CCC(O)(c2ccc(Cl)cc2)CC1)(c1ccccc1)c1ccccc1	i	i	i	-14	i	-4.9*
CCOC(=O)c1cc2c(ccn2C)n1CC(=O)N(C)C	i	i	i	-11	i	0.57
CCN1CC=C2C(C#N)=C(N)C(C#N)(C#N)[C@H](c3cccc(OC)c3OC)[C@H]2C1	i	i	i	-16	i	-3.8
C=C(C(=O)c1ccccc1)C(C)C(=C)C(=O)c1ccccc1	i	i	i	-5	i	-4.4*
CC(C)Cn1c(N)c(C(=O)COC(=O)c2cccnc2Cl)c(=O)n(C)c1=O	i	i	i	-21	i	0.11
N#C/C(=N\Nc1ccccc1F)c1nc(-c2ccccc2)cs1	i	i	i	18*	i	-0.02
CC(NC(=S)NC(=O)c1cccs1)c1ccccc1 (stereo not given)	i	nt	nt	nt	nt	nt
COc1ccc(OC)c(NC(=O)Cc2ccc(NC3=NC4CS(=O)(=O)CC4S3)cc2)c1 (stereo not given)	i	i	i	-8	i	1.6
CCCCNc1c(-c2ccc(SC3CCCCC3)cc2)nc2ccccn12	i	i	i	-23	i	0.12
O=[N+]([O-])c1ccccc1Nc1cccc(F)c1	i	nt	nt	nt	nt	nt
CC1CCc2sc(C(=O)NC3CCCCC3)cc2C1 (stereo not given)	i	nt	nt	nt	nt	nt
O=C(Nc1ccccc1C(=O)NC(Cc1ccccc1)C(=O)NC1CCCCCC1)c1ccccc1 (stereo not given)	i	6*	i	-6	i	-0.37
N#Cc1cccc(NC(=O)c2nc(-c3ccccc3)n(-c3ccccc3)n2)c1	i	i	i	7.1*	i	0.72
Cc1ccc(NC(=O)Cc2ccc(-c3ccccc3)cc2)nc1	i	i	i	-3	i	0.99
Cc1cc(C)c2c(=O)n(CC(=O)NCCCN3CCN(c4ccccc4F)CC3)sc2n1	nt	i	i	-48	i	-5.5*
CN(C1CCCCC1)S(=O)(=O)c1cc2c(cc1Cl)NC(=O)CO2	i	i	i	-5	i	-1.4
Cc1oc2c(cc(NS(=O)(=O)c3ccc4c5c(cccc35)C(=O)N4)c3ccccc32)c1C(=O)OC(C)C	i	i	-7.6*	-11	i	0.4
Cc1csc(CNC(=O)c2cc(COc3c(C)cccc3C)on2)n1	i	i	i	-11	i	0.01
Oc1c(Br)cc(Br)cc1C=NCc1ccc(F)cc1	i	i	i	1	12*	1.1
COc1ccc(Cl)cc1NC(=O)NCC1CCN(Cc2cc(C)ccc2C)CC1	i	i	i	-15	i	-0.55
Cc1ccc(N2CC(C(=O)Nc3cccnc3)CC2=O)cc1Cl (stereo not given)	i	i	i	-7	i	-1.3
CC(C)C(c1nnnn1Cc1ccccc1)N1CCc2ccccc2C1 (stereo not given)	i	i	i	-9	i	-0.56
Cc1ccc2nc(/C(C#N)=C\c3cc(C)n(-c4cccc([N+](=O)[O-])c4)c3C)[nH]c2c1	i	8*	i	-12	i	-1.3
O=C(NCC1COc2ccccc2O1)C1C2C=CC3(CN(Cc4ccccc4Cl)C(=O)C13)O2 (stereo not given)	i	i	i	-12	i	-0.36
SMILES	KCNK3 block	KCNQ1 inh	KCNK9 block	hERG protect	KCNQ1 pot	Kir21 inh
CCOc1ccc(NC(=O)c2ccc(NC(=O)CSc3nc4ccccc4c(=O)[nH]3)cc2)cc1	i	i	i	4.7*	i	-1.5
CCCn1ncc([C@@H]2C[C@H]3CN(Cc4cccc(Cl)c4)C(=O)[C@]34CCCN24)c1C	i	i	i	-11	i	0.01
CC1Cc2ccccc2N1C(=S)NC(=O)C1(C)CC1(Cl)Cl (stereo not given)	i	i	i	28*	37*	-1.7
O=C(Nc1ccc(Cc2ccncc2)cc1)c1cccc([N+](=O)[O-])c1	i	i	i	9.8*	i	-0.81
Cc1cc(C)n(-c2nc3ccccc3nc2Nc2ccc3[nH]c(=O)[nH]c3c2)n1	i	i	i	0	i	1.1
O=C(Nc1nc2cc3c(cc2s1)OCO3)c1ccco1	i	i	i	-7	i	0.13
O=C(COc1ccccc1C(=O)Nc1ccccc1)NCCc1ccccc1	i	i	i	-9	i	-0.58
CCN(CC)S(=O)(=O)c1ccc2c(c1)N(CC(=O)Nc1ccc(NC(C)=O)cc1)C(=O)CO2	i	i	i	-5	i	0.25
CNCCCCOc1ccccc1-c1ccccc1	i	i	i	-5	i	-6.4*
O=C(O)CSc1cc(C(F)(F)F)nc(-c2ccccn2)n1	i	i	i	39*	i	0.63
COc1ccccc1C(=O)NNC(=S)NC(=O)c1sc2ccccc2c1Cl	i	i	i	25*	25*	1.1
COc1ccc(NC(=S)NCCC(c2ccccc2)c2ccccc2)c(OC)c1	i	i	i	-11	29*	1.4
CN1N=C2c3ccccc3CCC2C1c1ccc(C(F)(F)F)cc1 (stereo not given)	nt	i	i	-4	i	0.37
CCOC(=O)C1CCCN(C(=O)c2cc(Nc3ccc(OC)c(OC)c3)nc3ccccc23)C1 (stereo not given)	i	i	i	-7	i	1.2
Cc1ccc(S(=O)(=O)Nc2cccc(C(=O)N3CCC(C(N)=O)CC3)c2)cc1	i	nt	nt	nt	nt	nt
O=C(COC(=O)c1cccc2ccccc12)Nc1cccnc1Cl	i	i	i	-4	i	0.56
CCc1ccc(C(C)NC(=O)C2CCCC2)cc1 (stereo not given)	i	i	i	4.9*	i	0.99
CCOC(=O)c1c(-n2c(C)cc(C=O)c2C)sc2c1CCCC2	i	i	i	-19	i	-4.6*
COc1cc(/C=N/Nc2ccccc2C(F)(F)F)ccc1O	i	i	-6.9*	-12	i	0.07
CC1(C)SC(=S)N(/N=C/c2ccc(O)cc2)C1N(O)C(=O)Nc1ccc([N+](=O)[O-])cc1 (stereo not given)	i	10*	i	-14	i	1.5
Cc1ccc(NC(=O)C2=C(C(=O)O)CCCC2)cc1Br	i	i	i	-4	i	-0.28
